According to ChEMBL document CHEMBL5120742, “Multi-target weapons: diaryl-pyrazoline thiazolidinediones simultaneously targeting VEGFR-2 and HDAC cancer hallmarks” (RSC Med Chem, 2021):

Key:
[1] = biological target: T1, Histone deacetylase 8 (Homo sapiens, UniProt Q9BY41); assay: Inhibition of recombinant human N-terminal His6-SUMO-tagged C-terminal SII-tagged HDAC8 expressed in Escherichia coli (BL21) DE3 pLysS cells using BocLys(trifluoroacetyl)-AMC as substrate incubated for 30 mins by fluorescence assay
T1 sequence (Q9BY41 whole entry): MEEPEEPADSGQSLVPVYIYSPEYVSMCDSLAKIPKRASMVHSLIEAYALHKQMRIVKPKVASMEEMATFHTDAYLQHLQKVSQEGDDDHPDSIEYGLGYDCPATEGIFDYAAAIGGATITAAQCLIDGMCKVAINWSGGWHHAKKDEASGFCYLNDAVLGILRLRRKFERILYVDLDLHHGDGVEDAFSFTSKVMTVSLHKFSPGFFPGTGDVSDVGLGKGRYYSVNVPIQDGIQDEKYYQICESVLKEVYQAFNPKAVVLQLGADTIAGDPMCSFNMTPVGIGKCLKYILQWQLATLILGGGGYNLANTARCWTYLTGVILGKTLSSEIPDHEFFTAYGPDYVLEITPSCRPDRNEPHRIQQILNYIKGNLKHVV
Method in brief: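 Catalytic-domain HDAC4 (His6-SUMO/SII-tagged) and full-length codon-optimized human HDAC8 were expressed in E. coli BL21 DE3 pLysS from pET14b. Both were assayed in a two-step fluorogenic format with Boc-Lys(trifluoroacetyl)-AMC, followed by trypsin development. Compounds were screened first at 50 µM for residual activity.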

[2] = biological target: T2, Protein deacetylase HDAC6 (Homo sapiens, UniProt Q9UBN7); assay: Inhibition of recombinant human HDAC6 using Boc-Lys(acetyl)-AMC as substrate incubated for 30 mins by fluorescence assay
T2 sequence (Q9UBN7 whole entry): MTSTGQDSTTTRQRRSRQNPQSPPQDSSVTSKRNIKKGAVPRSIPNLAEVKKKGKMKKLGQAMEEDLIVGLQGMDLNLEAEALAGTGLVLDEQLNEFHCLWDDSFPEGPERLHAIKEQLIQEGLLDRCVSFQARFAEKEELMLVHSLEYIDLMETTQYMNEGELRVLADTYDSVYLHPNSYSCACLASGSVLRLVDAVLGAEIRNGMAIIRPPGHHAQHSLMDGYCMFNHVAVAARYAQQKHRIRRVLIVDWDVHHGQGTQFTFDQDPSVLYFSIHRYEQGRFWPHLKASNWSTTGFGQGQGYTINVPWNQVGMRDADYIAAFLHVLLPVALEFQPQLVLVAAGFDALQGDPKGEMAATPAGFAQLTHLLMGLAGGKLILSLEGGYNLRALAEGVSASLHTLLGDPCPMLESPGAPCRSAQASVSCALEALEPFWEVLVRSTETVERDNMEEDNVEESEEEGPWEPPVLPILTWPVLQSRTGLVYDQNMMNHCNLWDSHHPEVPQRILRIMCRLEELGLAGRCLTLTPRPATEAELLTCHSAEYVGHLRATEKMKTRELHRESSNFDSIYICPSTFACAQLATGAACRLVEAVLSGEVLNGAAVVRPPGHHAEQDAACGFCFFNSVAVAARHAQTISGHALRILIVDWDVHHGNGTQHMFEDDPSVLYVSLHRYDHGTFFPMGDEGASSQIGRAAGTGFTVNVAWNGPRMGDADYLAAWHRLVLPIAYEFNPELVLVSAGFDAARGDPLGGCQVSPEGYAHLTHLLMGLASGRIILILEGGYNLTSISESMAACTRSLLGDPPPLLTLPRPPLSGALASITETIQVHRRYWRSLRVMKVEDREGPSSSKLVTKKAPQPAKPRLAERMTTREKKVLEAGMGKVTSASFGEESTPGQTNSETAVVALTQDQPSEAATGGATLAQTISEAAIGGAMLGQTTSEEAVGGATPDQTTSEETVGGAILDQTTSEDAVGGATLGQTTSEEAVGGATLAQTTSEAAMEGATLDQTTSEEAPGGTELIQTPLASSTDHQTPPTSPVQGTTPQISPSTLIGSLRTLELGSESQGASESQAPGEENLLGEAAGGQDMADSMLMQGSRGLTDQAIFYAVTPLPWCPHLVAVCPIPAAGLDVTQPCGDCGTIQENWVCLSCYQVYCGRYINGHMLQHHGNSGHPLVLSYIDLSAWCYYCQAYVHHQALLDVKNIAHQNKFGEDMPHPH
Method in brief: (§1)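 Two-step fluorogenic assay with recombinant HDAC1, 2, 3 or 6. Deacetylation of Boc-Lys(acetyl)-AMC is followed by trypsin conversion of the deacetylated product to a fluorescent signal.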

[3] = biological target: Histone deacetylase 3/Nuclear receptor corepressor 2 (HDAC3/NCoR2) (Homo sapiens, UniProt O15379); assay: Inhibition of C-terminal His-tagged recombinant human HDAC3 (1 to 428 residues)/N-terminal GST-tagged recombinant human NCoR2 (395 to 489 residues) co-expressed in baculovirus infected Sf9 cells using Boc-Lys(acetyl)-AMC as substrate incubated for 30 mins by fluorescence assay; method in brief: as §1
Chain of Histone deacetylase 3/Nuclear receptor corepressor 2 (HDAC3/NCoR2) (O15379 whole entry, the tested form may be a part): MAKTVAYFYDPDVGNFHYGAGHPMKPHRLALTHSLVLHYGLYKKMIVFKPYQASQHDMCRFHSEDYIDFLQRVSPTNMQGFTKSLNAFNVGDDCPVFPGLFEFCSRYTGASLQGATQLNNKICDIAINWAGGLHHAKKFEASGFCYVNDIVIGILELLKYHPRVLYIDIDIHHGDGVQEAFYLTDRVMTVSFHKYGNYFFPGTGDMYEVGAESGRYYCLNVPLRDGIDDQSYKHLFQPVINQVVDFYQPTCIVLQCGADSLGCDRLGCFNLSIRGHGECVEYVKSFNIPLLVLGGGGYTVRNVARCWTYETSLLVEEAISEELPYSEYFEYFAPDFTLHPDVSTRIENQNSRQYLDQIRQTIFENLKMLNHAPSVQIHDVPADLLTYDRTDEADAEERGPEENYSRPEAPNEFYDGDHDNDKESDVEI
Chain of Histone deacetylase 3/Nuclear receptor corepressor 2 (HDAC3/NCoR2) (Q9Y618 whole entry, further chain, the tested form may be a part): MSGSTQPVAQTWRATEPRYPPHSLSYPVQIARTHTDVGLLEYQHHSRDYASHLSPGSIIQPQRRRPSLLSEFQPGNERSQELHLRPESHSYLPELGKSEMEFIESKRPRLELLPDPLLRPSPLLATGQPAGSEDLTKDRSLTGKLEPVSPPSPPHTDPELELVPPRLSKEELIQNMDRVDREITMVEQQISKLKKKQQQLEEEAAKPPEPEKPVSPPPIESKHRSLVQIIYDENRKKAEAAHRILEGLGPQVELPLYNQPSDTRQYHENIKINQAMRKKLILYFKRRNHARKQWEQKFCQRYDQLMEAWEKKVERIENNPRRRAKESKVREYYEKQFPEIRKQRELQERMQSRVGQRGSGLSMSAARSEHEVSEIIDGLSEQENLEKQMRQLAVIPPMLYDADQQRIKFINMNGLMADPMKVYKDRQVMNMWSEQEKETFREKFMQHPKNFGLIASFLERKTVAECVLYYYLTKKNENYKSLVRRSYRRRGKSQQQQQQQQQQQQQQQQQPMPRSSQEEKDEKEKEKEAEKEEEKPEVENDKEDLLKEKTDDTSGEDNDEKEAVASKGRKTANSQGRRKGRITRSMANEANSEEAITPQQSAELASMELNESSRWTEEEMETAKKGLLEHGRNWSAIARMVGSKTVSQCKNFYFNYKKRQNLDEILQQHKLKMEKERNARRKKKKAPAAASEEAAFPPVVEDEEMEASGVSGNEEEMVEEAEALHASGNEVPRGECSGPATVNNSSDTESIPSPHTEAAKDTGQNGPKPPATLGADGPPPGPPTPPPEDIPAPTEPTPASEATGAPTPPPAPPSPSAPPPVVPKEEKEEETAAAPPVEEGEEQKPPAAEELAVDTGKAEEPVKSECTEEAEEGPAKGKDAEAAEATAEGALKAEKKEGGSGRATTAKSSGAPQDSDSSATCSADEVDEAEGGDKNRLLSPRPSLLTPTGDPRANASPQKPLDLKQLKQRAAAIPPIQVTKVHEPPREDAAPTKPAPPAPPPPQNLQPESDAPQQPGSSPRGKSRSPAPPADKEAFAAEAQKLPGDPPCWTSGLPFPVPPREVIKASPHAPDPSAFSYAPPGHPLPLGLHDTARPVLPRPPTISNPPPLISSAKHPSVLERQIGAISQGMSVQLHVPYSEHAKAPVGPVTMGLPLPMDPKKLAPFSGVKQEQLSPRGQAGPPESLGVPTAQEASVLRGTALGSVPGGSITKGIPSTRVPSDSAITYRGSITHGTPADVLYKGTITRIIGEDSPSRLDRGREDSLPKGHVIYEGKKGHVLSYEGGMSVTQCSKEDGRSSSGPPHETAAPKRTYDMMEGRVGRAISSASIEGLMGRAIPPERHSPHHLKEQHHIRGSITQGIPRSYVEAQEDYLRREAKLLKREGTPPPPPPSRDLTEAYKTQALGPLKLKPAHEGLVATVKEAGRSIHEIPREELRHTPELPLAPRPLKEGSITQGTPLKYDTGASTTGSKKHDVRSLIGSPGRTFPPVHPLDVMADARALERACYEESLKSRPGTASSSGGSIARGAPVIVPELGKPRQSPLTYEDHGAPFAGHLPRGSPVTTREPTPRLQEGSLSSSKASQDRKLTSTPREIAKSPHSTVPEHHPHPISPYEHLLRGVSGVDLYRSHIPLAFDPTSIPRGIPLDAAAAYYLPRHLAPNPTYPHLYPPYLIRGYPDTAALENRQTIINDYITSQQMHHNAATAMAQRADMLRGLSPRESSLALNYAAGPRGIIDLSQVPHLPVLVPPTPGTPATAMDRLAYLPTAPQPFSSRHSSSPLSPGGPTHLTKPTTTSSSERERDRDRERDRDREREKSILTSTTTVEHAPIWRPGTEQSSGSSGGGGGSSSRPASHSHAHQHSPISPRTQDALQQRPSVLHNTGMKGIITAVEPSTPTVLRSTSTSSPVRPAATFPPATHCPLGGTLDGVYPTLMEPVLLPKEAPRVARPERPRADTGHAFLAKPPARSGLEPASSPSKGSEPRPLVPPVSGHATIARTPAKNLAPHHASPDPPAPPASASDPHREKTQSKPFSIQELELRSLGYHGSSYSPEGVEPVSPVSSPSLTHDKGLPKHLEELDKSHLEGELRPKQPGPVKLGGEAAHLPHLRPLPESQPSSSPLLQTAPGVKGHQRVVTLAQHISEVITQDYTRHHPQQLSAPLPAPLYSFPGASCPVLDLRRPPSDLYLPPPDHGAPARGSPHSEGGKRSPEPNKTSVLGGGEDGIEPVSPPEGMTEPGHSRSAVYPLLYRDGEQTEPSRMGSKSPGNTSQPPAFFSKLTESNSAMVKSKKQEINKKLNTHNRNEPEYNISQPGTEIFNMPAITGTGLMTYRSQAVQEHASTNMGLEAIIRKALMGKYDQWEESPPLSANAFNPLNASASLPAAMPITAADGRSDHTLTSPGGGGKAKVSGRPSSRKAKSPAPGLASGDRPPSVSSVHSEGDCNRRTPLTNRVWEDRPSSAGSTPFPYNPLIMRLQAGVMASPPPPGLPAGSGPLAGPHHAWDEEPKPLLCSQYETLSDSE

[4] = biological target: Histone deacetylase 2 (Homo sapiens, UniProt Q92769); assay: Inhibition of recombinant human HDAC2 Boc-Lys(acetyl)-AMC as substrate incubated for 30 mins by fluorescence assay; method in brief: as §1
Chain of Histone deacetylase 2 (Q92769 whole entry): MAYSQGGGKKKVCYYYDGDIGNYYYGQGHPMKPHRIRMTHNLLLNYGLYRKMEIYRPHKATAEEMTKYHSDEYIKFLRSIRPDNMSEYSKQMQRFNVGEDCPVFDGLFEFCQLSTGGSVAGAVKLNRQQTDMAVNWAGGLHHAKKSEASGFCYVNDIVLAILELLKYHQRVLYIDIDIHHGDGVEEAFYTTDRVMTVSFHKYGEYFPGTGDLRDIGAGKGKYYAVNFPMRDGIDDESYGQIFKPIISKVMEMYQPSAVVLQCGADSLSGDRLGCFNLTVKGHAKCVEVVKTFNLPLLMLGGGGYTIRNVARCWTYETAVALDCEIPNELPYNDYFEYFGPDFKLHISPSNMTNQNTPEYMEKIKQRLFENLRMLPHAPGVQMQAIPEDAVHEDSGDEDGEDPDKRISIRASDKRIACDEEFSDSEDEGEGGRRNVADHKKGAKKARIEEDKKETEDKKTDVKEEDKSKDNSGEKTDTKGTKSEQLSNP

SMILES | IC50 [1] [µM] | IC50 [2] [µM] | IC50 [3] [µM] | IC50 [4] [µM]
O=C1NC(=O)/C(=C\c2ccc(OCC(=O)N3N=C(c4ccccc4)CC3c3ccc(Cl)c(Cl)c3)cc2)S1 (configuration not stated) | 10 | 39 | 9.1 | 13
O=C1NC(=O)/C(=C\c2ccc(OCC(=O)N3N=C(c4ccc(F)cc4)CC3c3ccc(Cl)c(Cl)c3)cc2)S1 (configuration not stated) | 25 | 13 | 11 | 21
O=C1NC(=O)/C(=C\c2ccc(OCC(=O)N3N=C(c4ccc(F)cc4)CC3c3ccco3)cc2)S1 (configuration not stated) | > 50 | 7.6 | > 50 | > 50
